# Measurements reported in ChEMBL document CHEMBL4706727, “Discovery of 2,4-1H-Imidazole Carboxamides as Potent and Selective TAK1 Inhibitors” (ACS Med Chem Lett, 2021).
# pIC50, pKd: −log10 of the molar value. Calls of active or inactive are those of the source.
# What was measured:
# [1] = target: TAK1/TAB1 (Homo sapiens, UniProt O43318); test: Inhibition of recombinant human full-length His-tagged TAK1-TAB1 fusion protein (437 to 504 residues) expressed in baculovirus expression system using fluorescein-MAP2K1 as substrate preincubated for 30 mins followed by substrate addition and measured after 60 mins in presence of ATP by lanthascreen TR-FRET assay
# Chain of TAK1/TAB1 (Q15750 whole entry, one chain of several, the tested form may be a part): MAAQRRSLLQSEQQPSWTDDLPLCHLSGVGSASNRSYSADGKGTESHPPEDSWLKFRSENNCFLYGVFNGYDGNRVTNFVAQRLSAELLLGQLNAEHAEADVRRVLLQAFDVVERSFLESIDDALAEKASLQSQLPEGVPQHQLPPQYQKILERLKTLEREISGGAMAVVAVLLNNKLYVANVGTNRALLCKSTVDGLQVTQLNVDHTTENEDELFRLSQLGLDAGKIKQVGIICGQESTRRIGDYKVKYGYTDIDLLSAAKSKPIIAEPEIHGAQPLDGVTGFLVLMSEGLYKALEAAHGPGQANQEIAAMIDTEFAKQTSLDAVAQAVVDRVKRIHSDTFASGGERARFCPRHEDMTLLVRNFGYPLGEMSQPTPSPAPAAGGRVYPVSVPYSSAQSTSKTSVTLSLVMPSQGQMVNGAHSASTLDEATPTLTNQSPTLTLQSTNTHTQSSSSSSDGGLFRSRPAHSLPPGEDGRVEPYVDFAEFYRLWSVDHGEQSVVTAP
# [2] = Aqueous solubility of compound in pH 7.4 PBS buffer measured after 24 hrs by HPLC-UV analysis; type: physicochemical
# [3] = Half life in human liver S9 fraction at 1 uM measured up to 60 mins in presence of NADPH by LC-MS analysis; type: ADME, subcellular
# [4] = Half life in CD-1 mouse liver S9 fraction at 1 uM measured up to 60 mins in presence of NADPH by LC-MS analysis; type: ADME, subcellular
# [5] = Half life in rat liver S9 fraction at 1 uM measured up to 60 mins in presence of NADPH by LC-MS analysis; type: ADME, subcellular
# [6] = Apparent permeability across apical to basolateral side in human Caco-2 cells at 2 uM after 2 hrs by LC/MS-MS analysis; type: ADME, cell-based
# [7] = Apparent permeability across basolateral to apical side in human Caco-2 cells at 2 uM after 2 hrs by LC/MS-MS analysis; type: ADME, cell-based
# [8] = system: HCT-15; test: Cytotoxicity against TNFalpha-induced human HCT-15 cells assessed as reduction in cell viability up to 10 uM preincubated for 2 hrs followed by TNFalpha stimulation and measured after 72 hrs by celltiter-glo assay; type: functional, cell-based; details: dose microM <=10, time 74.0 hrs
# [9] = target: T1, Phosphatidylinositol 4,5-bisphosphate 3-kinase catalytic subunit delta isoform (Homo sapiens) (UniProt O00329); test: Inhibition of wild-type human partial length PIK3CD (R108 to Q1044 residues) expressed in mammalian expression system at 10 uM by Kinomescan method relative to control; details: dose 1.0 µM, in the assay text read “at 1 uM” for “at 10 uM”
# T1 sequence (whole entry): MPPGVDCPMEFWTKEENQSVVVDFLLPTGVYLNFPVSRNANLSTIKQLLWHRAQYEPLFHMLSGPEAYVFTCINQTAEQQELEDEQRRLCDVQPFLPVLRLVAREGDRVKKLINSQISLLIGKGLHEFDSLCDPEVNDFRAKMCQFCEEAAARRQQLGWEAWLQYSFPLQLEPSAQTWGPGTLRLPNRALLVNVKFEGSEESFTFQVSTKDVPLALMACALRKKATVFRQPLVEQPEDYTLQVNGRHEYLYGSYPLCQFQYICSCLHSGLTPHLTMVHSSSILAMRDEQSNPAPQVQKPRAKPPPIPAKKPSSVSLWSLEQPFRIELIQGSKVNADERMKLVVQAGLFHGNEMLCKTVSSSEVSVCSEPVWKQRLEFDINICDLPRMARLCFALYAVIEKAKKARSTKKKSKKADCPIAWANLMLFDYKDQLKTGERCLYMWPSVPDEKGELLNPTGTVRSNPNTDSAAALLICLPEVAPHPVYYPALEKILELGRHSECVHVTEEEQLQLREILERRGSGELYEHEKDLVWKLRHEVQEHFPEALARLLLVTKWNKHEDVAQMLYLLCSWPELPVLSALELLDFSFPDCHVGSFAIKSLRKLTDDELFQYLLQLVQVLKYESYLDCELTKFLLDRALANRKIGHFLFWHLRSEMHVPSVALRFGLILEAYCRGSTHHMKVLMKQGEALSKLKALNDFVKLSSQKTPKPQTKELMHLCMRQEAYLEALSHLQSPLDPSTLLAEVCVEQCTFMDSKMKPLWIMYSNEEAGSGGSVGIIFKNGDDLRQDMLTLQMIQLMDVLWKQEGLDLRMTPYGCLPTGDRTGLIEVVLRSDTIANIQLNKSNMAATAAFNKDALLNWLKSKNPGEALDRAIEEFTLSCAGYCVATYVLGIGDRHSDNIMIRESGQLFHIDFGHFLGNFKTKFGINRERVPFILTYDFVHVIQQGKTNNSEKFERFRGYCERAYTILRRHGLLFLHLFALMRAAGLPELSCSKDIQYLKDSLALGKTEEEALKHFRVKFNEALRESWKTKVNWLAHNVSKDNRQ
# [10] = target: Phosphatidylinositol 4-phosphate 5-kinase type-1 gamma (Homo sapiens) (UniProt O60331); test: Inhibition wild type human partial length PIP5K1C (M1 to T668 residues) expressed in mammalian expression system at 10 uM by Kinomescan method relative to control; details: dose 1.0 µM, in the assay text read “at 1 uM” for “at 10 uM”
# Chain of Phosphatidylinositol 4-phosphate 5-kinase type-1 gamma (Homo sapiens) (O60331 whole entry, the tested form may be a part): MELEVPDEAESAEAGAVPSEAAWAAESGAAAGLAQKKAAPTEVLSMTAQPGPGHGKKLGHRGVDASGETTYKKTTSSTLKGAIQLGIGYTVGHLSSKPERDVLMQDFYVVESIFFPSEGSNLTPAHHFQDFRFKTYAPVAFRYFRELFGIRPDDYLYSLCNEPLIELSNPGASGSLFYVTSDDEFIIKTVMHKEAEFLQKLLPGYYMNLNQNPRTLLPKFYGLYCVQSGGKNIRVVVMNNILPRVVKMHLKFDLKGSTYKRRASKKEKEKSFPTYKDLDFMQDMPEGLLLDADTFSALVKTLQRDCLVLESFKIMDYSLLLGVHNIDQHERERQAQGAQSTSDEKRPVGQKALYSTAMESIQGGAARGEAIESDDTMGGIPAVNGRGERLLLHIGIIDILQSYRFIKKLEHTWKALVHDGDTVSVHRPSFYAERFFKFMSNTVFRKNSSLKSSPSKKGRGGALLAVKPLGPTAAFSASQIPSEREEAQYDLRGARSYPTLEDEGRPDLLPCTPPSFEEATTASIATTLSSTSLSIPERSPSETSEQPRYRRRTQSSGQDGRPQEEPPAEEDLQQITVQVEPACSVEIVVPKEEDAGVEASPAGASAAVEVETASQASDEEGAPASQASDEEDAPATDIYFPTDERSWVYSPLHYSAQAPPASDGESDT
# [11] = target: T2, Mitogen-activated protein kinase kinase kinase 7 (Homo sapiens, UniProt O43318); test: Binding affinity to wild-type human partial length TAK1 (M1 to Q303 residues) expressed in mammalian expression system by Kinomescan method
# T2 sequence (O43318 whole entry): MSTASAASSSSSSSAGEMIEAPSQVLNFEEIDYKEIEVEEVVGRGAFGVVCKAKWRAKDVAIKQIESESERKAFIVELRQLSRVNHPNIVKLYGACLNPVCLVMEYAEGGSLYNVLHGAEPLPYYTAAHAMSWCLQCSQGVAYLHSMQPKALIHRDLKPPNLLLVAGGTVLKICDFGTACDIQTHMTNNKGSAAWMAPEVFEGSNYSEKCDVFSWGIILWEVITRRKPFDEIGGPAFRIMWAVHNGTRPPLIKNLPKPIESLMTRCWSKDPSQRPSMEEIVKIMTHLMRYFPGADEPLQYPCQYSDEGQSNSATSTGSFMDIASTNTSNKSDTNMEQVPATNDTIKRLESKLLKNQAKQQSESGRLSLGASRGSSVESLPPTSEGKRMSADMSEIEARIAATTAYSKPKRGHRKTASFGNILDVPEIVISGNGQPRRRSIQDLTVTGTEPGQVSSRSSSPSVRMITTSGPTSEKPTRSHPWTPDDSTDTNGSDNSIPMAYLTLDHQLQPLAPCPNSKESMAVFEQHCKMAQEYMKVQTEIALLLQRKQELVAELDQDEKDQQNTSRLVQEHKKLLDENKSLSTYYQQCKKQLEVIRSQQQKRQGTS
# Procedure, shortened: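 Dissociation constant for TAK1 binding measured on the KdELECT platform.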
# [12] = Efflux ratio of apparent permeability across basolateral to apical side over apical to basolateral side in human Caco-2 cells at 2 uM after 2 hrs by LC/MS-MS analysis; type: ADME, cell-based
# [13] = system: Tyrosine-protein kinase ABL1 (Homo sapiens), P00519 [H396P]; test: Inhibition of human ABL1 H396P mutant (S229 to K512 residues) expressed in mammalian expression system at 10 uM by kinomescan method relative to control
# Procedure, shortened: (§1)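 Single-concentration screen at 10 μM across a 468-kinase KINOMEscan panel (453 human, 403 wild-type kinases). Binding to each kinase was read out as percent inhibition relative to control, with >65% taken as the inhibition cutoff.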
# [14] = target: Eukaryotic translation initiation factor 2-alpha kinase 1 (Homo sapiens) (UniProt Q9BQI3); test: Inhibition of wild-type human partial length EIF2AK1 (Q147 to E603 residues) expressed in mammalian expression system at 10 uM by Kinomescan method relative to control; procedure, shortened: as §1
# Chain of Eukaryotic translation initiation factor 2-alpha kinase 1 (Homo sapiens) (Q9BQI3 whole entry, the tested form may be a part): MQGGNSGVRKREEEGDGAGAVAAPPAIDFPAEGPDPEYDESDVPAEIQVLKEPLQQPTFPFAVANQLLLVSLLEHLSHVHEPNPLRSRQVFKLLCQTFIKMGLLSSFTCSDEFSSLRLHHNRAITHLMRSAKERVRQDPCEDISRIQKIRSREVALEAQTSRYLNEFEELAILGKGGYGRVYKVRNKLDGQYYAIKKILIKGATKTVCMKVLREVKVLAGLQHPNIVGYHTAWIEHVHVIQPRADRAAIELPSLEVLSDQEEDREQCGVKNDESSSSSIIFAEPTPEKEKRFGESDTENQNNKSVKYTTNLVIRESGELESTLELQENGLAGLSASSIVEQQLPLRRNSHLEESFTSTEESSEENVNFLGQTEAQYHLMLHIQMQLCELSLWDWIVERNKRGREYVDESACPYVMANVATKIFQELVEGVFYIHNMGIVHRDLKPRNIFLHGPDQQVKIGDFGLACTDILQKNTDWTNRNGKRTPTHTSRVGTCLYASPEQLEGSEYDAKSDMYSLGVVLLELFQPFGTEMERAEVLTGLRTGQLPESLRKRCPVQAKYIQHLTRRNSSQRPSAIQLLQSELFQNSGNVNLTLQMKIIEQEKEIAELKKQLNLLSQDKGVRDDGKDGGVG
# [15] = target: Activated CDC42 kinase 1 (Homo sapiens) (UniProt Q07912); test: Inhibition of wild-type human partial length TNK2 (S159 to D474 residues) expressed in bacterial expression system at 10 uM by Kinomescan method relative to control; procedure, shortened: as §1
# Chain of Activated CDC42 kinase 1 (Homo sapiens) (Q07912 whole entry, looked up, the tested form may be a part): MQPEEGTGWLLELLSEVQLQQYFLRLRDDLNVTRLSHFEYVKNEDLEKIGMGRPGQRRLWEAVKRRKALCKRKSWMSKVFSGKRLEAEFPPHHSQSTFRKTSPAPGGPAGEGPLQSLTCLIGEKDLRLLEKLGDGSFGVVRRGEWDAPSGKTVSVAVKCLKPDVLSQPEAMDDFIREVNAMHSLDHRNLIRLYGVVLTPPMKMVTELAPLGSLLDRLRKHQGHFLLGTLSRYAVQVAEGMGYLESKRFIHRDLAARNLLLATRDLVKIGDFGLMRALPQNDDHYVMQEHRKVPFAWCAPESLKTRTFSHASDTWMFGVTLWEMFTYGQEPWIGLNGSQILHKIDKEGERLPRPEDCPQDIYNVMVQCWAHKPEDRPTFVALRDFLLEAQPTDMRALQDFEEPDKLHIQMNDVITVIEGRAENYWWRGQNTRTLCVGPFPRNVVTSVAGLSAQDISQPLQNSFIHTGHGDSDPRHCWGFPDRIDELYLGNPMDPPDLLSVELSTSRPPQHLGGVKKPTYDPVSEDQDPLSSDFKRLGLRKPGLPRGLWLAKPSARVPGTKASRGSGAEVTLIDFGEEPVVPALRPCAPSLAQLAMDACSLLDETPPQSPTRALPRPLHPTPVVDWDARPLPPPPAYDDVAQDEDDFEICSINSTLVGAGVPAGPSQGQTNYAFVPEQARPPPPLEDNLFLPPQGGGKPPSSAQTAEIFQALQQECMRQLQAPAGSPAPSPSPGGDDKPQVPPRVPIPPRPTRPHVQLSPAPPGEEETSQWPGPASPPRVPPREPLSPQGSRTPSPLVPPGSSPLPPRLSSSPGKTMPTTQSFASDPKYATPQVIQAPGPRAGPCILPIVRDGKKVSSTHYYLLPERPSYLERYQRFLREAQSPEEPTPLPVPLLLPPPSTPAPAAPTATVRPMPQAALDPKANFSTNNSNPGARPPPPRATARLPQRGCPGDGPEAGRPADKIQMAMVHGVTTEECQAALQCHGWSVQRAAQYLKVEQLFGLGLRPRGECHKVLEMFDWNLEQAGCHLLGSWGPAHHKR
# [16] = target: Serine/threonine-protein kinase 32A (Homo sapiens) (UniProt Q8WU08); test: Inhibition of wild-type human full-length YANK1 (M1 to L396 residues) expressed in mammalian expression system at 10 uM by Kinomescan method relative to control; procedure, shortened: as §1
# Chain of Serine/threonine-protein kinase 32A (Homo sapiens) (Q8WU08 whole entry, the tested form may be a part): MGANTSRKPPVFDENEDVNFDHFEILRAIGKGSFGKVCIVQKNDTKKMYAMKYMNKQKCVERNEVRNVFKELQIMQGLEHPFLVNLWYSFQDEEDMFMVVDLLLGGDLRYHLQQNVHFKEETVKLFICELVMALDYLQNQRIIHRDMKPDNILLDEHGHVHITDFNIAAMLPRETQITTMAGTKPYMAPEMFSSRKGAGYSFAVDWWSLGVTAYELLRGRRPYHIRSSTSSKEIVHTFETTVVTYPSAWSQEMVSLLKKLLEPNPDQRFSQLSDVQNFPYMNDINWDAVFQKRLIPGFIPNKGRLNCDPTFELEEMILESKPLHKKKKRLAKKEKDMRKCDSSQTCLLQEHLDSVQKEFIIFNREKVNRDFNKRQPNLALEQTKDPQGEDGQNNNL
smiles,measurement,setting,value
CNC(=O)CN(Cc1cccc2[nH]ccc12)C(=O)c1c[nH]c(C(=O)N2CCCC2)c1,pIC50,[1],5.74
CNC(=O)[C@@H](C)N(Cc1ccccc1OC(F)F)C(=O)c1c[nH]c(C(=O)N2Cc3ccc(C(N)=O)cc3C2)n1,pIC50,[1],8.70
same,solubility at 24 h,[2],5 µM
same,half-life at 1 µM,[3],24 min
same,half-life at 1 µM,[4],29 min
same,half-life at 1 µM,[5],19 min
same,"Papp A→B at 2 h, 2 µM",[6],0.1 ×10⁻⁶ cm/s
same,"Papp B→A at 2 h, 2 µM",[7],6 ×10⁻⁶ cm/s
same,Activity,[8],inactive
O=C(c1c[nH]c(C(=O)N2CCCC2)c1)N(Cc1ncco1)Cc1ccccc1OC(F)F,pIC50,[1],5.49
CNC(=O)CN(Cc1ccccc1OC(F)F)C(=O)c1c[nH]c(C(=O)N2CCCCC2)c1,pIC50,[1],5.74
CNC(=O)CN(Cc1cc(F)ccc1OC(F)F)C(=O)c1c[nH]c(C(=O)N2CCCC2)n1,pIC50,[1],< 5.00
CNC(=O)CN(Cc1ccccc1OC(F)F)C(=O)c1c[nH]c(C(=O)N2CCC(C)C2)n1 (stereo unspecified),pIC50,[1],6.05
CNC(=O)CN(Cc1ccccc1OC(F)F)C(=O)c1cc(C(=O)N2CCCC2)[nH]n1,pIC50,[1],4.23
CNC(=O)CN(Cc1ccccc1OC(F)F)C(=O)c1c[nH]c(C(=O)N2Cc3ccc(C(N)=O)cc3C2)n1,pIC50,[1],8.30
same,inhibition,[9],> 65%
same,inhibition,[10],> 65%
CN(Cc1ccccc1OC(F)F)C(=O)c1c[nH]c(C(=O)N2CCCC2)c1,pIC50,[1],5.46
CNC(=O)CN(Cc1ccccc1)C(=O)c1c[nH]c(C(=O)N2CCCC2)n1,pIC50,[1],< 5.00
CNC(=O)CN(Cc1ccccc1OC(F)F)C(=O)c1c[nH]c(C(=O)N2CCCC2)c1,pIC50,[1],5.89
CNC(=O)CN(Cc1ccccc1OC(F)F)C(=O)c1c[nH]c(C(=O)N2Cc3ccccc3C2)n1,pIC50,[1],6.52
CNC(=O)CN(Cc1ccccc1OC(F)F)C(=O)c1c[nH]c(C(=O)N2CCCC2)n1,pKd,[11],7.26
same,solubility at 24 h,[2],30 µM
same,half-life at 1 µM,[3],> 120 min
same,half-life at 1 µM,[4],> 120 min
same,half-life at 1 µM,[5],> 120 min
same,"Papp A→B at 2 h, 2 µM",[6],1 ×10⁻⁶ cm/s
same,"Papp B→A at 2 h, 2 µM",[7],20 ×10⁻⁶ cm/s
same,"efflux ratio at 2 h, 2 µM",[12],20
same,inhibition,[13],> 65%
same,inhibition,[14],> 65%
same,inhibition,[15],> 65%
same,inhibition,[16],> 65%
CNC(=O)CN(Cc1ccccc1OC(F)F)C(=O)c1c[nH]c(C(=O)N2CCCCCC2)n1,pIC50,[1],5.54
CC(C)NC(=O)CN(Cc1ccccc1OC(F)F)C(=O)c1c[nH]c(C(=O)N2CCCC2)c1,pIC50,[1],5.77
CNC(=O)CN(Cc1ccccc1OC(F)F)C(=O)c1c[nH]c(C(=O)N2CCCCC2)n1,pIC50,[1],5.92
CCC(C(=O)NC)N(Cc1ccccc1OC(F)F)C(=O)c1c[nH]c(C(=O)N2CCCC2)n1 (stereo unspecified),pIC50,[1],6.00
CNC(=O)CN(Cc1cccc(OC(F)F)c1)C(=O)c1c[nH]c(C(=O)N2CCCC2)n1,pIC50,[1],< 5.00
CNC(=O)CN(Cc1c(Cl)cccc1OC(F)F)C(=O)c1c[nH]c(C(=O)N2CCCC2)n1,pIC50,[1],< 5.00
CNC(=O)CN(Cc1ccccc1OC(F)F)C(=O)c1cc(C(=O)N2CCCC2)n(C)c1,pIC50,[1],< 4.00
Nc1ncc(-c2cnn([C@H]3CC[C@H](O)CC3)c2)c2c(Cl)c(-c3cccc4nnsc34)oc12,pIC50,[1],8.00
